The text below walks through data of publication PMC7165017 (Inorganic chemistry, 2019).

Where two headings read alike, the source gives them in different places.

Data set [1] relates to microtubule network in MDA-MB-231 cells. Kind of data set: Immunofluorescence study of microtubule network disruption. In kind it is cell-based, human. The settings on record: 12 h; cisplatin 50 μM, colchicine 100 nM (controls). The procedure, abridged: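 5 × 10^4 MDA-MB-231 cells were grown on glass coverslips for 48 h, then treated 12 h (vehicle 0.1% DMSO). Fixation used 4% paraformaldehyde for 10 min and 100 mM glycine quench, followed by 3% BSA/PBST block for 20 min. Rabbit monoclonal anti-α-tubulin (1:400, 2 h) was followed by AlexaFluor 488 anti-rabbit (1:1000, 2 h, dark) and DAPI mount. Confocal imaging used a 63× objective. Microtubule-network perimeter was averaged over ≥10 treated versus ≥10 untreated cells and expressed as relative perimeter.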

The next data set relates to MIA PaCa-2 cells. Kind of data set: MTT cell viability assay, MIA PaCa-2. Conditions: read-out: IC50 ± SD, MIA PaCa-2, 48 h, normoxia (∼15% O2). In kind it is cell-based, human. In a few lines: (§1)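 Media: Hep G2 in MEM, MIA PaCa-2 in DMEM, MDA-MB-231 in DMEM/F-12, each with 10% FBS and antibiotics. Cells were seeded at 6 × 10^3 per well and kept 48 h at 37 °C, 5% CO2. Medium was renewed, then compound was added (DMSO ≤0.2%, vehicle-matched) for 48 h in triplicate wells. MTT (1 mg mL−1) ran 3 h; formazan was dissolved in DMSO and read at 595 nm versus untreated wells. IC50 came from a four-parameter variable-slope fit, ≥3 independent experiments. Hypoxic MDA-MB-231 cells were kept at 1.5% O2 for ≥2 passages beforehand.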
Background: Tetrazolium dyes change colour on reduction, which living cells bring about.

Another data set has as its system Hep G2 cells. As to the kind of experiment: MTT cell viability assay, Hep G2. In kind it is cell-based, human. The settings on record: read-out: IC50 ± SD, Hep G2, 48 h, normoxia (∼15% O2). In a few lines:
as §1

Another data set deals with MDA-MB-231 cells. As to the kind of experiment: MTT cell viability assay, MDA-MB-231. It counts as cell-based, human. In a few lines: as §1
The nature of data set [2]: Solution stability study by 1H NMR. Conditions: DMSO-d6/phosphate buffer 3:7 (v/v), within 12 h. In kind it is physicochemical. In a few lines:
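Complexes were monitored by 1H NMR in DMSO-d6 or DMF-d7 mixed 1:9 (v/v) with degassed 20 mM phosphate buffer (pD 7.4, 4 mM NaCl). Spectra were taken at 25 °C at time points up to 24 h. Free ligands were monitored in DMSO-d6/phosphate buffer 3:7 (v/v).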

The term IC50 denotes the concentration that inhibits the measured activity by half. Regarding `[NH2][Pt]([NH2])([Cl])[Cl]` [CDDP, cisplatin, reference compound], the “disruption of the microtubule network” value in data set [1] is given as “did not observe any disruption of the microtubule formation”. Moreover, the half-maximal inhibitory concentration (IC50) in the data set on MIA PaCa-2 cells was found to be 31.8 ± 4.8 µM; with Hep G2 cells it was 14.3 ± 0.8 µM; with MDA-MB-231 cells (read-out: IC50 ± SD, MDA-MB-231 (hypo), 48 h, hypoxia (1.5% O2)), 37.8 ± 2.3 µM; in the data set on MDA-MB-231 cells (read-out: IC50 ± SD, MDA-MB-231, 48 h, normoxia (∼15% O2)), 37.2 ± 2.5 µM.

With `COc1cc(N=Cc2ccccc2O)cc(OC)c1OC` [Complex L1, 2-{[(3,4,5-Trimethoxyphenyl)imino]-methyl}phenol], in data set [2], the “hydrolysis of ligand into amine and aldehyde” value was around 80%.

Regarding `COc1cccc(C=Nc2cc(OC)c(OC)c(OC)c2)c1O` [Complex L3, 2-Methoxy-6-{[(3,4,5-trimethoxyphenyl)imino]-methyl}phenol], in data set [2], the “hydrolysis of ligand into amine and aldehyde” value is around 80%.

Regarding `COc1cc2c(c(OC)c1OC)-c1ccc(OC)c(=O)cc1[C@@H](NC(C)=O)CC2` [colchicine, reference compound], the “disruption of the microtubule network” value in data set [1] is “exhibited microtubule network damage”.
